INS-1E rescue: protection of INS-1E cells from cytokine death, primary screen, ATP luminescence, single point; protection from cytokine-induced ATP loss, % at 10 µM; INS-1E cytokine-induced death, 48 h; normalised: neutral wells 0, positive control 100; AID 488910, 2010; 20,000 tested, 0.1% active;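 active means mean replicate protection from cytokine-induced ATP loss at least 50% and at least 75% of replicates each reaching 50%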
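assay system = INS-1E rat insulinoma cells | amount = 8000 cells per well | medium = phenol-red-free RPMI with 5% fetal bovine serum | doses = one compound concentration, pin transfer | timing = 48 h cytokine plus compound treatment, 10 min reagent incubation | also added = IL-1β, TNF-α and IFN-γ cytokine mix | signal = CellTiter-Glo luminescence measuring cellular ATP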
T cruzi intra: inhibitors of intracellular Trypanosoma cruzi, primary screen, cell-based, plate reader, single point, set 2; 22,000 tested, 4.9% active; AID 651903, 2012; intracellular Trypanosoma cruzi in host cells; activity score (inhibition), % at 5.01 µM; in the data active means activity score above about 55%;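 further: parasites and compound incubated about four days before reading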
A1 apoptosis 2: A1 inhibitors via caspase activation, primary screen, cell-based, luminescence, HTS, two replicates; 24,000 tested, under 10 active; caspase activation, % (no concentration beside the values); MEF A1-2A-BIM cells, caspase-Glo luminescence, 3 h; percent of clofoctol response, DMSO zero; in the data active means caspase activation above about 5.9%
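Material: A1-2A-BIM-expressing MEF cells. Buffer or medium: RPMI-1640 plus 10% FBS. Incubation: cells settled overnight, compound exposure 3 h at 37 °C, 5% CO2. Signal: Caspase-Glo 3/7 luminescence, 1 h at room temperature.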
A number is an active result; . = inactive; / = no result given. The sample as a whole holds a higher share of hits than the screen did.

SMILES | INS-1E rescue | T cruzi intra | A1 apoptosis 2
C[C@@H]1CN([C@@H](C)CO)C(=O)c2cc(NS(=O)(=O)c3ccc(Cl)cc3)ccc2O[C@@H](C)CCCCO[C@@H]1CN(C)Cc1ccc(C(F)(F)F)cc1 | / | / | .
Cc1ccc(S(=O)(=O)Nc2ccc3c(c2)CC(=O)N([C@H](C)CO)C[C@@H](C)[C@@H](CN(C)Cc2ccc(Cl)c(Cl)c2)O3)cc1 | . | 71 | /
C[C@H](CO)N1C[C@H](C)[C@H](CN(C)Cc2cccc(C(F)(F)F)c2)Oc2ncc(-c3ccccc3)cc2C1=O | / | . | /
O=C(NO)c1cccc(C(=O)N/N=C/c2ccc3c(c2)CCO3)c1 | . | . | .
Cc1ccc(S(=O)(=O)N(C)C[C@@H]2Oc3c(NC(=O)c4ccc(-c5nccs5)cc4)cccc3C(=O)N([C@H](C)CO)C[C@@H]2C)cc1 | . | 71.1 | .
C[C@H](CO)N1C[C@H](C)[C@H](CN(C)Cc2ccccc2)Oc2ccc(NC(=O)Nc3ccccc3)cc2CC1=O | . | . | .
O=C1c2ccccc2C(=O)N1[C@@H]1CCCN(Cc2cccc(OCCO)c2)C1 | / | / | .
CCCCN(CCCC)c1ccc(/C=N/NC(=O)CCCCCCC(=O)OC)cc1 | . | 58.4 | .
C[C@H](CO)N1C[C@H](C)[C@@H](CN(C)Cc2ccc(C(=O)O)cc2)Oc2c(NC(=O)c3ccncc3)cccc2C1=O | . | . | .
CC1(C)COC(CCC/C=N/NC(=O)c2ccccc2O)OC1 | . | . | .
COC(=O)CCCCCCC(=O)N/N=C/[C@H](O)[C@@H](O)[C@H](O)[C@H](O)CO | . | . | .
COc1cc(Br)cc(/C=N/NC(=O)CCCCCC(=O)Nc2ccccc2O)c1O | . | . | .
Nc1cccc(COc2ccc(/C=C/C(=O)NO)cc2)c1 | / | / | .
C[C@@H]1CN([C@@H](C)CO)C(=O)c2cc(NC(=O)Nc3ccc4c(c3)OCO4)ccc2O[C@@H]1CN(C)Cc1ccc(C(F)(F)F)cc1 | / | 68 | .
O=C(NO)c1cccc(C(=O)N/N=C/c2ccc(Oc3ccccc3)cc2)c1 | . | . | .
COc1ccc(S(=O)(=O)N(C)C[C@H]2Oc3ccc(NC(=O)Nc4cccc5ccccc45)cc3C(=O)N([C@@H](C)CO)C[C@H]2C)cc1 | . | 62 | /
C[C@@H]1CN([C@@H](C)CO)C(=O)c2cccc(NC(=O)Nc3ccc(C(F)(F)F)cc3)c2O[C@H]1CN(C)Cc1ccc(Cl)c(Cl)c1 | . | 78 | .
C[C@@H]1CN([C@H](C)CO)C(=O)c2cc(NC(=O)NC3CCCCC3)ccc2O[C@@H]1CN(C)Cc1ccc2c(c1)OCO2 | . | . | .
C[C@@H]1CN([C@H](C)CO)C(=O)Cc2cc(NS(=O)(=O)c3ccc(F)cc3)ccc2O[C@@H]1CN(C)Cc1ccc(Oc2ccccc2)cc1 | . | 69 | .
CCOc1cccc(/C=N/NC(=O)CCCCCCC(=O)OC)c1OCC | . | . | .
C[C@H](CO)N1C[C@H](C)[C@@H](CN(C)Cc2ccc(Cl)c(Cl)c2)Oc2c(NC(=O)Nc3ccc(F)cc3)cccc2C1=O | . | . | .
COc1cc2c(cc1OC)CN(C(=O)[C@H]1[C@@H]3C(=O)O[C@@H](c4ccccc4)[C@@H](c4ccccc4)N3[C@@H](c3ccccc3OCCO)[C@]13C(=O)Nc1ccc(C#CCNC(N)=O)cc13)CC2 | / | / | .
C[C@@H]1CCCCO[C@H](CN(C)C(=O)Nc2ccc(C(F)(F)F)cc2)[C@@H](C)CN([C@H](C)CO)C(=O)c2cc(NC(=O)CCC(F)(F)F)ccc2O1 | . | 66 | .
C=CCN1CCc2cc(OC)c(OC)cc2C1C#Cc1ccccc1 (centres undefined) | / | / | .
C[C@@H]1CN([C@@H](C)CO)C(=O)Cc2cc(NC(=O)Nc3ccc(F)cc3)ccc2O[C@@H]1CN(C)Cc1ccc(C(F)(F)F)cc1 | . | 79.8 | /
SMILES | INS-1E rescue | T cruzi intra | A1 apoptosis 2
COc1ccc([Si](C)(C)[C@@H]2[C@@H](CCn3cc(CCO)nn3)O[C@]3(C(=O)N(C)c4ccccc43)[C@H]2C)cc1 | / | / | .
COc1ccc(NC(=O)Nc2ccc3c(c2)CC(=O)N([C@@H](C)CO)C[C@@H](C)[C@@H](CN(C)Cc2ccc(Oc4ccccc4)cc2)O3)cc1 | . | 60 | .
C[C@@H]1CN([C@H](C)CO)C(=O)Cc2cc(NC(=O)Nc3ccc(C(F)(F)F)cc3)ccc2O[C@H]1CN(C)C(=O)Nc1ccc(C(F)(F)F)cc1 | . | . | .
O=C(NO)c1ccc(C(=O)N/N=C/Cc2ccccc2)cc1 | / | / | .
C[C@@H]1CN([C@@H](C)CO)C(=O)CCCn2nncc2CO[C@H]1CN(C)S(=O)(=O)c1ccc(Oc2ccccc2)cc1 | / | . | .
C[C@H]1CN([C@@H](C)CO)C(=O)c2cc(NC(=O)Cc3cn(C)c4ccccc34)ccc2O[C@H]1CN(C)S(=O)(=O)c1ccc(Cl)cc1 | . | 67 | .
